The values that follow come from ChEMBL document CHEMBL1250535, “Synthesis, anti-fungal and 1,3-β-D-glucan synthase inhibitory activities of caffeic and quinic acid derivatives” (Bioorg Med Chem, 2010).

Molecules are shown by their SMILES. pIC50: −log10 of the molar value. In brackets after ≈: the same amount, converted by molar mass. Starred links: 1 amine or outer side, 2 acyl side, 3 side chain; linkers in the order of their positions; H or OH if unused. Positions of bridges follow the written chain, without caps; N, C: chain ends. Non-standard residues stand in square brackets, D forms with d. Residues, ends and D or L forms follow the SMILES beside them. *: point of attachment. Orn(4R-OH,5R-OH) = O=C([C@H](C[C@@H](O)[C@@H](O)N[*:3])N[*:1])[*:2]; hTyr(3S-OH,4S-OH) = N[C@H](C(=O)O)[C@H](O)[C@@H](O)c1ccc(O)cc1; Pro(3S-OH,4S-Me) = C[C@H]1CN[C@H](C(=O)O)[C@H]1O; Palmitoyl = CCCCCCCCCCCCCCCC(=O)*; Hyp = O=C(O)[C@@H]1C[C@@H](O)CN1

By pIC50 is commonly meant the negative decadic logarithm of the IC50, by convention in mol/L. A high value points to a low IC50. The MIC is the least concentration at which growth counts as inhibited. The low end stands for greater potency, the high end for weaker potency.

One assay has as its target T1, Beta-1,3-glucan synthase (Candida albicans, UniProt O13383).
T1 sequence (O13383 whole entry): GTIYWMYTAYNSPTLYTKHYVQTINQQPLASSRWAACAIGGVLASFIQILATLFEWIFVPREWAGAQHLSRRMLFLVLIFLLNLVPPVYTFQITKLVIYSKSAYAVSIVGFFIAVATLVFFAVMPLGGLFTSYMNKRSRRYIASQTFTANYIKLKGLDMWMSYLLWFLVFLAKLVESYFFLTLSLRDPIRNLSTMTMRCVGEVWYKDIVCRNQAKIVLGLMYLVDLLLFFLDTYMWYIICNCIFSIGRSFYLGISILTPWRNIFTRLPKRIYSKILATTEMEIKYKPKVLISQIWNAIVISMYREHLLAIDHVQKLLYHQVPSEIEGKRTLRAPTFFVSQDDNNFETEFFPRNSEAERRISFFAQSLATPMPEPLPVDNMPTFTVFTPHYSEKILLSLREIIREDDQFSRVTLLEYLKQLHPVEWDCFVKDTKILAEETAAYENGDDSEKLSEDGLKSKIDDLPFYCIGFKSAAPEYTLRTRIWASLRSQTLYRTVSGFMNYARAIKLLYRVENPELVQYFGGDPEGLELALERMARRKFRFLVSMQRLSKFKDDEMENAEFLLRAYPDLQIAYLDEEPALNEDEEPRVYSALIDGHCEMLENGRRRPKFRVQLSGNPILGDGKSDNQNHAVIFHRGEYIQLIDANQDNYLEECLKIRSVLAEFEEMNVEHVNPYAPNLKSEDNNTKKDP
Kind of assay: Inhibition of Candida albicans 1,3 beta-D-glucan synthase. The method in brief:
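Membrane-bound enzyme prepared from Candida albicans. Reaction mix: 50 mM Tris–HCl pH 7.5, 0.5 mM EDTA, 25 mM KF, GTPγS, 0.75% BSA, 5.0 mM UDP-Glc, with and without test compound. Started by adding enzyme, run 20 min at 30 °C, stopped by heating 10 min at 96 °C. Glucan formed quantified by a 1,3-β-D-glucan-dependent enzyme cascade (BGSTAR kit).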

For a further assay, the system named is Candida albicans. Kind of assay: Antifungal activity against Candida albicans by NCCLS method. Type of assay: functional. The method in brief: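 Broth dilution per NCCLS against Candida albicans NBRC 1594.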

For the molecule `CCCCCCCCOc1ccc(NC(=O)C(CCCNC(=O)OC(C)(C)C)NC(=O)/C=C/c2ccc(O)c(O)c2)cc1` (centres undefined), the pIC50 against Beta-1,3-glucan synthase is 4.28. Besides, in the assay with Candida albicans, the MIC was found to be 27 µM (≈ 16.1 µg/mL).

Turning to `CCCCCCCCOc1ccc(NC(=O)C(CCCN)NC(=O)[C@]2(O)C[C@@H](O)[C@@H](O)[C@H](O)C2)cc1` (some centres undefined), the pIC50 on Beta-1,3-glucan synthase is 4.28. In the assay on Candida albicans, inhibition of growth (MIC) required 16 µM (≈ 8.15 µg/mL).

In the case of `CCCCCCCCOc1ccc(NC(=O)[C@]2(O)C[C@@H](O)[C@@H](O)[C@H](O)C2)cc1`, the pIC50 against Beta-1,3-glucan synthase is < 4.09. The same molecule had a minimum inhibitory concentration (MIC) against Candida albicans of 81 µM (≈ 32 µg/mL).

On to `CCCCCCCCOc1ccc(NC(=O)C(NC(=O)[C@]2(O)C[C@@H](O)[C@@H](O)[C@H](O)C2)C(C)O)cc1` (some centres undefined), for which the pIC50 at Beta-1,3-glucan synthase was < 4.19. The MIC in the assay on Candida albicans is > 129 µM.

For the molecule `CCCCCCCCOc1ccc(NC(=O)C(CC(=O)O)NC(=O)[C@]2(O)C[C@@H](O)[C@@H](O)[C@H](O)C2)cc1` (some centres undefined), the pIC50 against Beta-1,3-glucan synthase was < 4.20. In the assay on Candida albicans, the MIC is > 125 µM.

`CCCCCCCCOc1ccc(NC(=O)C(CCCN)NC(=O)/C=C/c2ccc(O)c(O)c2)cc1` (centres undefined) had a pIC50 against Beta-1,3-glucan synthase of 4.66. In the assay on Candida albicans, this molecule registered an MIC of 4 µM (≈ 1.99 µg/mL).

Take `CCCCCCCCOc1ccc(NC(=O)/C=C/c2ccc(O)c(O)c2)cc1`: at Beta-1,3-glucan synthase, the negative logarithm of the IC50 (pIC50) was < 4.08. Further, in the assay with Candida albicans, the MIC was found to be 84 µM (≈ 32.2 µg/mL).

For `CCCCCCCCOc1ccc(NC(=O)C(NC(=O)/C=C/c2ccc(O)c(O)c2)C(C)O)cc1` (centres undefined), the pIC50 against Beta-1,3-glucan synthase is < 4.18. Besides, the MIC in the assay with Candida albicans came out at 8.3 µM (≈ 4.02 µg/mL).

In the case of `CCCCCCCCOc1ccc(NC(=O)C(CC(=O)O)NC(=O)/C=C/c2ccc(O)c(O)c2)cc1` (centres undefined), the pIC50 at Beta-1,3-glucan synthase is < 4.19. The molecule further gave an MIC against Candida albicans of 64 µM (≈ 31.9 µg/mL).

In the case of `CCCCCCCCOc1ccc(NC(=O)C(NC(=O)/C=C/c2ccc(O)c(O)c2)C(C)OC(C)(C)C)cc1` (centres undefined), the pIC50 against Beta-1,3-glucan synthase was 4.43. In addition, in the assay with Candida albicans, the MIC came to 15 µM (≈ 8.11 µg/mL).

Regarding `CCCCCCCCOc1ccc(NC(=O)C(CC(=O)OC(C)(C)C)NC(=O)/C=C/c2ccc(O)c(O)c2)cc1` (centres undefined), at Beta-1,3-glucan synthase, the pIC50 is 4.24. This molecule also displayed a minimum inhibitory concentration (MIC) in the assay on Candida albicans of 29 µM (≈ 16.1 µg/mL).

For the molecule `CCCCCCCCOc1ccc(NC(=O)C(NC(=O)[C@]2(O)C[C@@H](O)[C@@H](O)[C@H](OC(=O)/C=C/c3ccc(O)c(O)c3)C2)C(C)O)cc1` (some centres undefined), at Beta-1,3-glucan synthase, the pIC50 was < 4.31. In the assay with Candida albicans, this molecule gave an MIC of 12 µM (≈ 7.9 µg/mL).

As to `CCCCCCCCOc1ccc(NC(=O)C(CCCN)NC(=O)[C@]2(O)C[C@@H](O)[C@@H](O)[C@H](OC(=O)/C=C/c3ccc(O)c(O)c3)C2)cc1` (some centres undefined), the pIC50 at Beta-1,3-glucan synthase is 4.82. The molecule also came in with an MIC against Candida albicans of 6 µM (≈ 4.03 µg/mL).

Take `CCCCCCCCOc1ccc(NC(=O)C(CC(=O)O)NC(=O)[C@]2(O)C[C@@H](O)[C@@H](O)[C@H](OC(=O)/C=C/c3ccc(O)c(O)c3)C2)cc1` (some centres undefined): the pIC50 at Beta-1,3-glucan synthase was < 4.32. In the assay with Candida albicans, this molecule yielded an MIC of 48 µM (≈ 32.3 µg/mL).

Molecule `CCCCCCCCOc1ccc(NC(=O)[C@]2(O)C[C@@H](O)[C@@H](O)[C@H](OC(=O)/C=C/c3ccc(O)c(O)c3)C2)cc1` showed a pIC50 against Beta-1,3-glucan synthase of 4.39. Further, in the assay with Candida albicans, inhibition of growth (MIC) required 14 µM (≈ 7.81 µg/mL).

`CCCCCCCCCCCCCCCC(=O)N[C@H]1C[C@@H](O)[C@@H](O)NC(=O)[C@@H]2[C@@H](O)[C@@H](C)CN2C(=O)[C@H]([C@@H](C)O)NC(=O)[C@H]([C@H](O)[C@@H](O)c2ccc(O)cc2)NC(=O)[C@@H]2C[C@@H](O)CN2C(=O)[C@H]([C@@H](C)O)NC1=O` [ACULEACIN A] (Palmitoyl-[Orn(4R-OH,5R-OH)]T[Hyp][hTyr(3S-OH,4S-OH)]T[Pro(3S-OH,4S-Me)]; lactam 1-C): on Beta-1,3-glucan synthase, the pIC50 was 5.10. Further, in the assay on Candida albicans, the MIC was 0.23 µM (≈ 0.238 µg/mL).

Regarding `O=C(/C=C/c1ccc(O)c(O)c1)O[C@@H]1C[C@](O)(C(=O)O)C[C@@H](O)[C@H]1O` [CHLOROGENIC ACID], the negative logarithm of the IC50 (pIC50) at Beta-1,3-glucan synthase is < 4.05. For the same molecule, the MIC against Candida albicans was > 181 µM.
